In ChEMBL document CHEMBL1649328, “Assessment of pandemic and seasonal influenza A (H1N1) virus susceptibility to neuraminidase inhibitors in three enzyme activity inhibition assays” (Antimicrob Agents Chemother, 2010):

Experiments:
Influenza A virus [1] = assay: Antiviral activity against influenza A (A/Hong Kong/2369/2009 (H1N1)) virus harboring neuraminidase H275Y mutant after 16 to 18 hrs by fetuin substrate based colorimetric assay; type: functional, organism-based
Method in brief: (§1)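 Colorimetric NA inhibition with fetuin substrate. Virus was diluted in NA-Star buffer (26 mM MES, 4 mM CaCl2, pH 6.0) to give OD549 of 0.4–0.8 after 18 h. It was preincubated with ten half-log inhibitor dilutions (0.03–1,000 nM final) for 1 h at 37°C, then with fetuin (5.5 mg/ml final) for 16–18 h at 37°C. Released sialic acid was read at 549 nm after periodate/TBA reaction and butanol extraction. IC50 came from a Vmax·[1−x/(K+x)] fit, mean of ≥2 experiments.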

Influenza A virus [2] = assay: Ratio of IC50 for influenza A (A/North Carolina/01/2009 (H1N1)) virus harboring neuraminidase H275Y mutant to IC50 for influenza A (A/Washington/29/2009 (H1N1)) virus expressing wild type enzyme by MUNANA substrate based fluorometric assay; type: functional
Influenza A virus [3] = assay: Ratio of IC50 for influenza A (A/New York/18/2009 (H1N1)) virus harboring neuraminidase H275Y mutant to IC50 for influenza A (A/Washington/10/2008 (H1N1)) virus expressing wild type enzyme by NA-star substrate based chemiluminescent assay; type: functional
Influenza A virus [4] = assay: Ratio of IC50 for influenza A (A/Osaka/180/2009 (H1N1)) virus harboring neuraminidase H275Y mutant to IC50 for influenza A (A/Washington/29/2009 (H1N1)) virus expressing wild type enzyme by MUNANA substrate based fluorometric assay; type: functional
Influenza A virus [5] = assay: Antiviral activity against influenza A (A/Montana/02/2009 (H1N1)) virus harboring neuraminidase H275Y mutant after 30 mins by NA-star substrate based chemiluminescent assay; type: functional, organism-based
Method in brief: (§2)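 Titrated virus in NA-Star buffer (26 mM MES, 4 mM CaCl2, pH 6.0) was preincubated with ten half-log inhibitor dilutions (0.03–1,000 nM final) for 30 min at 37°C, then with substrate for 30 min at room temperature. Accelerator solution was added and luminescence read for 0.1 s. IC50 came from a Vmax·[1−x/(K+x)] fit, mean of ≥3 experiments.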

Influenza A virus [6] = assay: Ratio of IC50 for influenza A (A/Hong Kong/2369/2009 (H1N1)) virus harboring neuraminidase H275Y mutant to IC50 for influenza A (A/Washington/29/2009 (H1N1)) virus expressing wild type enzyme by MUNANA substrate based fluorometric assay; type: functional
Influenza A virus [7] = assay: Antiviral activity against influenza A (A/North Carolina/01/2009 (H1N1)) virus harboring neuraminidase H275Y mutant after 16 to 18 hrs by fetuin substrate based colorimetric assay; type: functional, organism-based; method in brief: as §1
Influenza A virus [8] = assay: Ratio of IC50 for influenza A (A/Singapore/91/2009 (H1N1)) virus harboring neuraminidase H275Y mutant to IC50 for influenza A (A/Washington/29/2009 (H1N1)) virus expressing wild type enzyme by fetuin substrate based colorimetric assay; type: functional
Method in brief: (§3)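 Colorimetric NA inhibition using a virus dilution that gave 0.4–0.8 OD549. Virus preincubated 1 h at 37°C with half-log inhibitor dilutions (0.03–1,000 nM final) in MES/CaCl2 pH 6.0 buffer. Fetuin (5.5 mg/ml final) then added for 18 h at 37°C. Released sialic acid detected by periodate oxidation and thiobarbituric acid, butanol extraction, read at 549 nm. IC50 curve-fitted, ≥2 experiments. Ratio is variant IC50 over wild-type reference IC50.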

Influenza A virus [9] = assay: Antiviral activity against influenza A (A/Washington/29/2009 (H1N1)) virus harboring neuraminidase H275Y mutant after 30 mins by NA-star substrate based chemiluminescent assay; type: functional, organism-based; method in brief: as §2
Influenza A virus [10] = assay: Antiviral activity against influenza A (A/Montana/02/2009 (H1N1)) virus harboring neuraminidase H275Y mutant after 16 to 18 hrs by fetuin substrate based colorimetric assay; type: functional, organism-based; method in brief: as §1
Influenza A virus [11] = assay: Ratio of IC50 for influenza A (A/Osaka/180/2009 (H1N1)) virus harboring neuraminidase H275Y mutant to IC50 for influenza A (A/Washington/29/2009 (H1N1)) virus expressing wild type enzyme by NA-star substrate based chemiluminescent assay; type: functional
Influenza A virus [12] = assay: Ratio of IC50 for influenza A (A/Montana/02/2009 (H1N1)) virus harboring neuraminidase H275Y mutant to IC50 for influenza A (A/Washington/29/2009 (H1N1)) virus expressing wild type enzyme by NA-star substrate based chemiluminescent assay; type: functional
Influenza A virus [13] = assay: Ratio of IC50 for influenza A (A/North Carolina/02/2009 (H1N1)) virus harboring neuraminidase H275Y mutant to IC50 for influenza A (A/Washington/10/2008 (H1N1)) virus expressing wild type enzyme by MUNANA substrate based fluorometric assay; type: functional
Influenza A virus [14] = assay: Antiviral activity against influenza A (A/Osaka/180/2009 (H1N1)) virus harboring neuraminidase H275Y mutant after 30 mins by NA-star substrate based chemiluminescent assay; type: functional, organism-based; method in brief: as §2
Influenza A virus [15] = assay: Antiviral activity against influenza A (A/Osaka/180/2009 (H1N1)) virus harboring neuraminidase H275Y mutant after 16 to 18 hrs by fetuin substrate based colorimetric assay; type: functional, organism-based; method in brief: as §1
Influenza A virus [16] = assay: Antiviral activity against influenza A (A/Singapore/57/2009 (H1N1)) virus harboring neuraminidase H275Y mutant after 16 to 18 hrs by fetuin substrate based colorimetric assay; type: functional, organism-based; method in brief: as §1
Influenza A virus [17] = assay: Antiviral activity against influenza A (A/Hong Kong/2369/2009 (H1N1)) virus harboring neuraminidase H275Y mutant after 30 mins by NA-star substrate based chemiluminescent assay; type: functional, organism-based; method in brief: as §2
Influenza A virus [18] = assay: Ratio of IC50 for influenza A (A/Hong Kong/2369/2009 (H1N1)) virus harboring neuraminidase H275Y mutant to IC50 for influenza A (A/Washington/29/2009 (H1N1)) virus expressing wild type enzyme by NA-star substrate based chemiluminescent assay; type: functional
Influenza A virus [19] = assay: Ratio of IC50 for influenza A (A/New York/18/2009 (H1N1)) virus harboring neuraminidase H275Y mutant to IC50 for influenza A (A/Washington/10/2008 (H1N1)) virus expressing wild type enzyme by MUNANA substrate based fluorometric assay; type: functional
Influenza A virus [20] = assay: Antiviral activity against influenza A (A/Washington/29/2009 (H1N1)) virus harboring neuraminidase H275Y mutant after 16 to 18 hrs by fetuin substrate based colorimetric assay; type: functional, organism-based; method in brief: as §1
Influenza A virus [21] = assay: Ratio of IC50 for influenza A (A/North Carolina/02/2009 (H1N1)) virus harboring neuraminidase H275Y mutant to IC50 for influenza A (A/Washington/10/2008 (H1N1)) virus expressing wild type enzyme by fetuin substrate based colorimetric assay; type: functional
Influenza A virus [22] = assay: Ratio of IC50 for influenza A (A/New York/18/2009 (H1N1)) virus harboring neuraminidase H275Y mutant to IC50 for influenza A (A/Washington/10/2008 (H1N1)) virus expressing wild type enzyme by fetuin substrate based colorimetric assay; type: functional
Influenza A virus [23] = assay: Ratio of IC50 for influenza A (A/Singapore/57/2009 (H1N1)) virus harboring neuraminidase H275Y mutant to IC50 for influenza A (A/Washington/29/2009 (H1N1)) virus expressing wild type enzyme by fetuin substrate based colorimetric assay; type: functional; method in brief: as §3

SMILES | IC50 (Influenza A virus [1]) [nM] | Ratio IC50 (Influenza A virus [2]) | Ratio IC50 (Influenza A virus [3]) | Ratio IC50 (Influenza A virus [4]) | IC50 (Influenza A virus [5]) [nM] | Ratio IC50 (Influenza A virus [6]) | IC50 (Influenza A virus [7]) [nM] | Ratio IC50 (Influenza A virus [8]) | IC50 (Influenza A virus [9]) [nM] | IC50 (Influenza A virus [10]) [nM] | Ratio IC50 (Influenza A virus [11]) | Ratio IC50 (Influenza A virus [12]) | Ratio IC50 (Influenza A virus [13]) | IC50 (Influenza A virus [14]) [nM] | IC50 (Influenza A virus [15]) [nM] | IC50 (Influenza A virus [16]) [nM] | IC50 (Influenza A virus [17]) [nM] | Ratio IC50 (Influenza A virus [18]) | Ratio IC50 (Influenza A virus [19]) | IC50 (Influenza A virus [20]) [nM] | further results
C/C=C\[C@@H]1C[C@H](C(=O)O)N[C@H]1[C@@H](NC(C)=O)[C@](C)(CCC)OC | 3.56 | 4 | 1 | 5 | 1 | 3 | 2.32 | 1 | 1.62 | 1.89 | 3 | 6 | 1 | 0.91 | 4.08 | 1.58 | 1.09 | 3 | 1 | 2.07 | Ratio IC50 (Influenza A virus [21]): 1; Ratio IC50 (Influenza A virus [22]): 1; Ratio IC50 (Influenza A virus [23]): 1
CCC(CC)[C@H](NC(C)=O)[C@@H]1[C@H](O)[C@@H](C(=O)O)C[C@H]1NC(=N)N [PERAMIVIR ANHYDROUS] | 162 | 831 | 1 | 488 | 15 | 641 | 105 | 1 | 12.5 | 83.4 | 93 | 136 | 1 | 13.1 | 195 | 84.8 | 9.24 | 66 | 1 | 163 | Ratio IC50 (Influenza A virus [21]): 1; Ratio IC50 (Influenza A virus [22]): 1; Ratio IC50 (Influenza A virus [23]): 173
